NCF1 inh: p47phox/p22phox peptide binding inhibitors, primary screen, biochemical, uHTS, NADPH oxidase regulatory subunit; inhibition, % at 24.7 µM; actives 0.53% (n = 220,000); AID 1274, 2008; Neutrophil cytosol factor 1 (Homo sapiens), P14598; fluorescence polarization, 2 h;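 also: 0% = p47phox with labelled peptide and 100% = labelled peptide alone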
Target sequence (P14598 whole entry, looked up): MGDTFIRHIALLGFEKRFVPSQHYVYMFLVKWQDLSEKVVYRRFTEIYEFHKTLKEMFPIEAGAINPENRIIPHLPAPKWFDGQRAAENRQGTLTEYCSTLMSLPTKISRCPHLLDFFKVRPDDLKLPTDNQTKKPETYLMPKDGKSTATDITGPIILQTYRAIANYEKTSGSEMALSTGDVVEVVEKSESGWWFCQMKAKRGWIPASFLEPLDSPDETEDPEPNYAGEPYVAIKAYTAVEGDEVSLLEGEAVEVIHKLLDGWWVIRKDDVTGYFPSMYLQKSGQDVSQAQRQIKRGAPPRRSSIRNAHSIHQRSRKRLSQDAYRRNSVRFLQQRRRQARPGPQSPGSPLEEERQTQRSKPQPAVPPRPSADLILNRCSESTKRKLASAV
14-3-3 Bad inh: inhibitors of 14-3-3 zeta/Bad binding, primary screen, biochemical, TR-FRET, bovine 14-3-3 zeta; AID 781, 2007; inhibition, % at 21.7 µM; TR-FRET 14-3-3zeta/Dy647-pBad peptide displacement, 1 h; actives 0.71% (n = 220,000);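 active = inhibition above about 70%, limit read from the data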;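 also: 0% = full 14-3-3 plus peptide FRET controls and 100% = background without 14-3-3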
Diaph act CS: compounds boosting diaphorase resazurin reduction – biochemical, uHTS, resorufin fluorescence, counter-screen for diaphorase-coupled primary assays, primary screen. Diaphorase/resazurin coupled assay, 16 min; stronger effect = higher value; 1 = vehicle wells, 0 = NADH-free wells. activation factor at 20 µM. actives 0.005% (n = 190,000);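 active = diaphorase activity raised at least twofold by the compound at 20 µM; inactive = activation factor below 2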
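Assay system: Purified diaphorase enzyme from Clostridium kluyveri | Amount: Enzyme 0.07 U/mL final | Dosing: Compound 20 µM once, DMSO 1% | Timing: 16 min reaction at room temperature | Detection: Fluorescence, excitation 544 nm and emission 590 nm | Evaluation: Higher resorufin formation from activation or reduction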
eIF4E 4G PPI: eIF4E–eIF4G protein interaction inhibitors, primary screen, biochemical, uHTS, TR-FRET, eIF4GI fragment. actives 0.37% (n = 220,000). AID 782, 2007. inhibition, % at 21.7 µM. TR-FRET eIF4E-eIF4GI(517-606) binding, 2 h. Eukaryotic translation initiation factor 4E (Mus musculus) + Eukaryotic translation …;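 also: 0% = full FRET control wells and 100% = background wells lacking eIF4GI fragment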
Hck Nef HTS: inhibitors of Nef-activated human Hck kinase, primary screen, biochemical, Z-Lyte FRET, 384-well, Hck-YEEI | Tyrosine-protein kinase HCK (Homo sapiens), P08631 | Recombinant Hck-YEEI plus Nef, Z-Lyte FRET kinase assay | inhibition, % at 20 µM | actives 0.68% (n = 220,000) | AID 463187, 2010;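 active = Hck-Nef kinase inhibition above about 50%, limit read from the data; inactive = inhibition below that limit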;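 also: 0% = DMSO with Hck plus Nef and 100% = Hck alone without Nef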
Starred values were filed as active, the others as inactive; . = not tested or not shown; [ ] = remark or other dose. A selection: hits, their analogues and other compounds. The true share with any hit is near 2%.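 The calls were made as follows, unless noted: active = inhibition above about 30% (limit read from the data); inactive = the rest.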

SMILES	NCF1 inh	14-3-3 Bad inh	Diaph act CS	eIF4E 4G PPI	Hck Nef HTS
COc1cc(OC)c(OC)cc1/C=N/Nc1nc2ccccc2[nH]1	-24	-8	.	0	4
O=[N+]([O-])c1cc(CN2CCOCC2)c2cccnc2c1O	0	17	0.5	33*	26
CCOCCCNC(=O)C(NC(=O)c1ccc(NC(C)=O)cc1)c1ccccc1 (configuration not stated)	6	73*	0.9	-1	1
COc1ccc(S(=O)(=O)Nc2ccccc2Cl)cc1NC(C)=O	-10	91*	1	0	16
CC(C)Cn1c(N)c(C(=O)COC(=O)c2cc(-c3ccco3)nc3ccccc23)c(=O)n(C)c1=O	-23	3	0.8	24	5
NNC(=O)c1cc(-c2ccc(N)cc2)nc2ccc(Br)cc12	-11	-6	.	4	-24
CCOC(=O)c1cnc2ccccc2c1Nc1cccc(C(=O)O)c1	9	-6	1	2	14
Cc1ccc(-n2nnnc2-c2ccco2)cc1	-12	-9	0.9	3	12
Cn1ncc(Br)c1N1C(=O)CCC1=O	-4	-1	.	3	-3
Cc1nc2c(=O)[nH]c3ccccc3c2o1	3	-20	0.8	6	3
Cc1ccc(NC(=O)CN2C(=O)S/C(=C\c3cccn3-c3cccc(C(=O)O)c3)C2=O)cc1C	-47	-8	0.8	2	50*
Cc1cc(/C=C2/C(=O)NN(c3ccccc3)C2=O)c(C)n1-c1ccc(O)cc1	-11	-11	0.9	-7	3
Nc1[nH]nc2nc(N3CCCC3)nc(-c3ccccc3)c12	-14	7	1	0	43
Cc1ccc2[nH]c3c(c2c1)CN(C(=O)CN1c2ccc(F)cc2CCC1C)CC3 (configuration not stated)	196*	-3	0.7	-10	1
CCCCc1nc2ccccc2c(NC(=O)CN(CC)CC)c1CCC	-2	74*	0.8	6	1
O=C(Nc1ccc(C(F)(F)F)cc1)c1cnc(N2CCN(c3ccccn3)CC2)c2ccccc12	-7	-17	0.9	-1	27
CC(C)(C)c1cc(OS(C)(=O)=O)ccc1O	32*	-6	0.9	0	18
CC1=CC2=NC(=O)/C(=C\c3cc(C)n(-c4ccccc4)c3C)C(=N)N2O1	-7	-23	1	80*[fluorescence artefact?]	3
CC(OC(=O)c1ccncc1)C(=O)NC1CCCC1 (configuration not stated)	-8	-6	0.8	0	-8
Cc1ccc(C(=O)O/N=C2\CCSc3ccc(C)cc32)cc1	-13	16	0.8	3	-2
CCOC(=O)CC1C(=O)NCCN1C(=O)Nc1ccc(Cl)cc1 (configuration not stated)	-7	73*[fluorescence artefact?]	0.9	3	0
O=C(CSc1nc(C2CCCCC2)n(-c2ccccc2)n1)NCC(F)(F)F	41*	21	0.9	-1	1
O=C(N/N=C/c1c[nH]c2ccccc12)C1COc2ccccc2O1 (configuration not stated)	-15	82*[fluorescence artefact?]	0.9	48*	4
Nc1ccc(C(=O)O)c(O)c1	-10	-12	0.8	-1	20
N#C/C(=N\Nc1ccc(Cl)cc1)C(=O)c1ccccc1	-19	5	0.8	62*[fluorescence artefact?]	-4
SMILES	NCF1 inh	14-3-3 Bad inh	Diaph act CS	eIF4E 4G PPI	Hck Nef HTS
CC1(C)C2CCC(C2)C1(C)NC(=O)CNC1CCCCC1 (configuration not stated)	-4	17	1.1	1	25
O=C1CCC(=O)N1CN(C(=O)c1ccco1)c1ccc(Cl)c(Cl)c1	-5	-5	1.2	-7	0
Cc1c(S(=O)(=O)c2ccccn2)c(N)n(Cc2cccc(Cl)c2)c1C	-34	8	.	73*	13
Cc1cc(NC(=O)c2coc(=O)c(Br)c2)ccc1C(C)C	37*	-3	.	2	7
CCc1ccc2nc3nc(C)cc(C)c3c(N)c2c1	14	-8	1	1	21
CCOC(=O)CC1COCCN1Cc1cn[nH]c1-c1cc(OC)c(OC)c(OC)c1 (configuration not stated)	-5	-8	.	5	19
CS(=O)(=O)c1cc([N+](=O)[O-])c(Sc2nc3ccccc3[nH]2)c([N+](=O)[O-])c1	1	87*	0.9	-6	0
O=C(CSc1ccc2ccccc2n1)Nc1ccc(N2CCOCC2)cc1	-2	-14	1	2	20
CCCCC(=O)Nc1ccc(NC(=O)c2ccccc2[N+](=O)[O-])cc1OC	-1	-19	1	5	1
COc1cccc(OC)c1C(=O)N1CCN(Cc2ccncc2)CC1	-5	46	0.8	1	0
O=C(NC1CCC(O)CC1)c1cc(-c2ccco2)nc2ccccc12 (configuration not stated)	-5	12	1	40*	46
CCOP(=O)(OCC)C(NC(=O)c1cc([N+](=O)[O-])cc([N+](=O)[O-])c1)C(F)(F)F (configuration not stated)	2	-7	0.9	6	21
O=C(O)[C@@H](c1ccccc1)N1Cc2ccccc2C1=O	-6	92*	1.1	90*	0
COc1ccc(-c2nc(C(N)=O)c3[nH]c(=O)n(-c4cccc(Cl)c4)c3n2)cc1OC	37*	61	1.1	3	17
CSC(=O)NC(=O)NC(=O)c1ccc([N+](=O)[O-])cc1	-6	-1	.	-3	16
COCCN(C(=O)CN1CCN(S(=O)(=O)c2ccc(F)cc2)CC1)c1c(N)n(Cc2ccccc2)c(=O)[nH]c1=O	-4	7	0.9	1	-25
Cc1ccc(-c2nnc(Oc3ccc(NC(=O)c4ccccc4)cc3)c3ccccc23)cc1	43*	23	1	13	0
O=C(Nc1ccc(Cl)c(S(=O)(=O)N2CCOCC2)c1)c1cc(-c2ccccn2)nc2ccccc12	-13	-17	0.8	3	20
CCCc1cc(=O)n2[nH]cnc2n1	32*	5	0.9	-9	-1
COC(=O)NC(C)N1C(=O)C2C3C=CC(C3)C2C1=O (configuration not stated)	0	12	1	-2	-10
S=c1[nH]nc(-c2ccco2)n1/N=C/c1ccc(Cl)cc1Cl	0	16	0.6	49*	0
Cc1ccccc1NC(=O)Cn1nnc2c(cnn2-c2ccc(F)cc2)c1=O	-7	30	1	41*[fluorescence artefact?]	0
Cc1nc(NC(=O)c2ccccc2)sc1-c1csc(Nc2cccc(Cl)c2)n1	-24	86*	0.9	23	1
COc1cccc2cc(C(C)=O)c(=O)oc12	-8	36	0.9	3	4

Compound activity as filed in PubChem.
